High-throughput results (PubChem BioAssay)
5HT1E ag – 5-HT1E (human) receptor agonism; CHO 5-HT1E Ga15 NFAT-bla reporter, FRET; 0% DMSO wells, 100% control agonist wells; activation, % at 6 µM; 0.69% of 65,000 active; P28566; AID 574;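 active = activation above a set limit, the screen-wide mean activation plus 3 SD, cut at about 8.5% in these data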;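 note: 100% = positive control agonist at 1 µM giving full maximal response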
S1P3 ag – agonists of human S1P3 receptor; activation, % at 4.5 µM; 0.1% of 60,000 active; S1P3 NFAT-BLA reporter cells, agonism, FRET ratio; relative to 1 µM S1P, basal subtracted; Q99500; AID 373;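 active = activation above the screen-wide mean plus 3 SD, cut at about 4.5% in these data, passing the limit was not always enough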
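Measure – % activation relative to 1 µM S1P (100%), per plate · System – stable CHO line with human S1P3, Gα16, NFAT-BLA reporter · Timing – cells plated overnight, compound 4 h 37 °C, substrate 2 h RT · Technique – fluorescent BLA substrate, ex 405 nm, em 460/535 nm ratio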
5HT1a ag – activates the human 5-HT1a serotonin receptor. CHO 5-HT1a Ga15 NFAT-bla reporter, FRET ratio; 0% basal, 100% maximal reference agonist. 0.56% of 65,000 active. activation, % at 10 µM. AID 567. P08908;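 active = activation above the screen-wide mean activation plus 3 SD, cut at about 19% in these data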;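 note: 0% = DMSO wells and 100% = 5-CT at EC100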
Target sequence (P08908 whole entry, looked up): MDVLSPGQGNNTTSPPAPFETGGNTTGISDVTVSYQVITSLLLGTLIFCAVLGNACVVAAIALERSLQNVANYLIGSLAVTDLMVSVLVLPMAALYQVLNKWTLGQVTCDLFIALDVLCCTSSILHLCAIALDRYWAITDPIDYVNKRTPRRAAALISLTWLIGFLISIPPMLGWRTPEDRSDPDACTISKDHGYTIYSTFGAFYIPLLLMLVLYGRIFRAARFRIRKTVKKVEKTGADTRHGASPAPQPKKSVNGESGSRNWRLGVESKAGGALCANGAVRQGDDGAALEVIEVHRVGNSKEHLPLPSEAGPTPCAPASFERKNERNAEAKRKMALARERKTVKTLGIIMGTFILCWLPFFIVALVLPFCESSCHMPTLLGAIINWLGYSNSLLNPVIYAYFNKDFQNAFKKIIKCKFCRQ
5HT1E antag – blocks the human 5-HT1E serotonin receptor. P28566. CHO 5-HT1E Ga15 NFAT-bla reporter, FRET, antagonist. inhibition, % at 6 µM. 0.99% of 65,000 active;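 active = inhibition above a set limit, the mean inhibition across every tested compound plus 3 SD, cut at about 29% in these data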;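 note: signal is the 460 over 535 nm emission ratio of beta-lactamase substrate; 0% = agonist plus DMSO wells and 100% = wells without agonist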
S1P1 ag-PAM – activates or potentiates agonism at human S1P1 receptor | P21453 | S1P1 CRE-bla cells, forskolin, beta-lactamase FRET, potentiator mode; S1P1 agonist co-added at EC20, 2 nM; 100% = saturating reference agonist, 0% = basal | activation, % at 9.5 µM | 0.57% of 56,000 active | AID 449;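 active = activation above a cutoff set at the mean activation of all tested compounds plus 3 SD, cut at about 54% in these data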;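 note: forskolin at 4 µM as EC80 and the EC20 agonist is SEW2871; 100% = SEW2871 at its EC100 plus forskolin at EC80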
5-HT1A blocker – blocks the human serotonin 5-HT1a receptor | CHO 5-HT1a Ga15 NFAT-bla reporter, antagonist mode | 0.68% of 62,000 active | inhibition, % at 10 µM;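 active = inhibition above the mean of all tested compounds plus 3 SD, cut at about 43% in these data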;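 note: receptor stimulated by 5-CT agonist at 100 nM near EC80; beta-lactamase reporter measured by ratiometric fluorescence of a cleavable substrate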
The depositor's hits bear a star; . = no result shown. A selection: hits, their analogues and other compounds. The true share with any hit is near 2.9%.

SMILES	5HT1E ag	S1P3 ag	5HT1a ag	5HT1E antag	S1P1 ag-PAM	5-HT1A blocker
N#Cc1cc2c(=O)n3ccccc3nc2n(Cc2cccnc2)c1=N	-1	.	-1	-1	.	7
COc1ccc(OC)c(N=c2oc3cc(O)ccc3cc2C(N)=O)c1	12*	4	39*	-21	-74	-53
CCOC(=O)c1c(N)c(C#N)cn1-c1ccccc1	0	0	-2	6	-14	-5
O=C(NCc1cccnc1)c1cccc2c1C(=O)N(C1CCCCC1)C2	0	0	1	12	-8	5
COC(=O)CCCCC(=O)C1C(=O)CC(C)(C)C(C(=O)OC)C1=O (configuration not stated)	2	0	24*	-2	.	4
CN(CC(=O)Nc1ccc2c(c1)OCCO2)S(=O)(=O)c1cccc2cccnc12	0	-2	0	1	5	3
CC(=O)CC(=O)Nc1ccccc1NC(C)=O	1	-1	-4	-2	-4	-3
COc1cccc(/C(O)=C2/C(=O)C(=O)N(CCN3CCOCC3)C2c2cccs2)c1 (configuration not stated)	1	.	0	-6	.	3
N#Cc1c(N)n(C2CCCCC2)c2nc3ccccc3nc12	7	6	25*	27	-64	-14
Cc1cc(C)c2cc(CN(CC3CCCO3)C(=O)NC3CCCCC3)c(=O)[nH]c2c1 (configuration not stated)	1	-1	2	-6	-18	-3
COc1ccc(S(=O)(=O)NCC2CCC(C(=O)N3CCC4(CC3)OCCO4)CC2)cc1 (configuration not stated)	1	.	0	-11	.	-16
Cn1c(=O)c2c(nc(Oc3ccc4c(c3)OCO4)n2Cc2ccc(F)cc2)n(C)c1=O	-1	-3	4	5	-3	.
CCC(=O)NCCc1cc2cc(C)c(C)cc2[nH]c1=O	0	-1	224*	-1	-18	1
COc1nc(NCCC2=CCCCC2)nc(OC)n1	0	-1	51*	3	.	-14
CCOC(=O)N1CCN(c2ncnc3c2oc2nc(CC(C)C)c4c(c23)CCC4)CC1	0	-1	-4	-5	6	-2
Cc1sc2ncnc(SCC(=O)NC(=O)NCc3ccco3)c2c1C	0	0	98*	28	-28	27
COc1ccccc1N1CCN(C(=O)C2CC=CCC2C(=O)O)CC1 (configuration not stated)	49*	-1	7	-2	-9	27
CCOC(=O)C1CCCN(CC(=O)NC2CC2)C1 (configuration not stated)	0	1	22*	2	-13	-1
COc1ccccc1N1CCN(CC(O)COc2ccc3c(C)cc(=O)oc3c2)CC1 (configuration not stated)	0	.	4	-2	.	88*
O=c1c2cc(N3CCOCC3)ccc2[nH]c(=S)n1CCCN1CCCCC1	0	.	0	16	.	-6
CCOC(=O)N1CCC(NC(=O)c2ccc(CS(=O)(=O)c3c(Cl)cccc3Cl)o2)CC1	2	1	0	-3	5	-3
CCOC(=O)CCc1nn(C)c(=O)c2ccccc12	0	.	1	40*	.	-4
Cc1cc(=O)oc2cc(OCC(O)CN3CCc4ccccc4C3)ccc12 (configuration not stated)	1	1	3	-13	4	8
Cc1cc(C)n(-c2nc(NCC3CCCO3)c3c4c(sc3n2)COC(C)(C)C4)n1 (configuration not stated)	0	3	-1	2	-74	-2
Cn1c(C(=O)N2CCN(c3ccccn3)CC2)cc2c(=O)n(C)c3ccccc3c21	21*	-1	0	5	-6	1
SMILES	5HT1E ag	S1P3 ag	5HT1a ag	5HT1E antag	S1P1 ag-PAM	5-HT1A blocker
Cn1c(Cn2c(=O)sc3ccccc32)nnc1SCC(=O)Nc1ccc2c(c1)OCO2	0	-1	0	-20	19	6
O=c1oc2c(CN3CCCCCC3)c(O)ccc2cc1-c1nc2ccccc2[nH]1	1	0	-1	30*	26	15
CCOC(=O)c1[nH]c(C)c(C(=O)N2CCc3ccccc32)c1C	-1	-1	-3	77*	4	51*
COc1ccc(NC(=O)CC2C(=O)N(c3cccc(OC)c3)C(=O)N2C2CCCCC2)cc1 (configuration not stated)	0	.	0	1	.	-2
COCCNC(=O)CSc1nc2ccccc2c(=O)n1CCCC(=O)NCc1ccccc1	-1	.	26*	-8	.	-4
CCOc1ccccc1C(=O)N1CCN(c2cccc(Cl)c2)CC1	1	-1	0	70*	-12	70*
COc1ccc(Cl)cc1NC(=O)CN1CCC(n2nnc3cc(F)ccc32)CC1	0	0	0	1	-4	12
CCn1c(SCC(=O)Nc2cc(C)ccc2C)nc2c(c1=O)SC(C)C2 (configuration not stated)	1	-1	70*	0	-6	13
CCn1c(N2CCN(CC(=O)c3ccc(OC)cc3)CC2)nc2ccccc21	18*	0	4	-6	5	-9
CN1C(=O)NC(NC(=O)c2ccco2)(C(F)(F)F)C1=O (configuration not stated)	0	-2	3	5	-22	.
O=c1/c(=C\c2cccnc2)sc2nc3ccccc3n12	0	1	-3	4	-20	-18
COc1ccc(Cl)c(NCCC(=O)O)c1	0	0	2	1	8	-14
c1coc(CNc2ncnc3nc[nH]c23)c1	1	0	-2	-11	2	-200
COc1cc(C2=NOC(C(=O)NCc3ccc(F)cc3)C2)cc(OC)c1OC (configuration not stated)	0	0	-2	70*	-15	56*
COc1cc(CNc2ccc(N3CCOCC3)c(C(=O)O)c2)ccc1OCC(N)=O	34*	0	-2	-1	-6	-1
COC(=O)CN1C2(C#N)CCCCC2CC2CCCCC21C#N (configuration not stated)	0	-4	2	4	2	.
CCOC(=O)c1nnn(-c2nonc2N)c1-c1ccc(OC)cc1	-1	1	-4	-5	-32	3
CCN(CC)S(=O)(=O)c1ccc(/C(O)=C(\C#N)c2nc3ccccc3n2C)cc1	0	0	15	39*	11	-23
CC(=O)Nc1ccc(S(=O)(=O)/N=C2\SCCN2S(=O)(=O)c2ccc(NC(C)=O)cc2)cc1	0	0	73*	-3	-1	-7
Cc1ccc(Nc2nc(N3CCOCC3)nc(N3CCOCC3)n2)cc1	1	1	0	-13	-23	8
COc1ccccc1-c1cc(C(F)(F)F)nc(S(=O)(=O)CCCC(=O)N2CCCCC2C)n1 (configuration not stated)	4	0	5	2	3	64*
CC12C(=O)N(c3nccs3)C(=O)C1C1C=CC2C1 (configuration not stated)	0	-1	0	-6	-7	-7
